Experiment [1] has as its system Mycobacterium tuberculosis. The experiment in a line: Inhibition of Mycobacterium tuberculosis salicylate synthase expressed in Escherichia coli BL21(DE3) assessed as residual activity at 100 uM using chorismic acid as substrate in presence of NADH by l-lactic dehydrogenase enzyme coupled assay relative to control.
Experiment [2] in a line: Inhibition of Mycobacterium tuberculosis salicylate synthase expressed in Escherichia coli BL21(DE3) using chorismic acid as substrate in presence of NADH by l-lactic dehydrogenase enzyme coupled assay. Summed up: (§1)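 IC50 at subsaturating chorismic acid (50 µM) via LDH-coupled NADH assay, 37 °C, 50 mM HEPES pH 8.0, 10 mM MgCl2, 10-20 µM MbtI; activity at varied inhibitor fitted to A[I] = A[0]×(1−[I]/([I]+IC50)). Aggregation controls run with BSA or Triton X-100 added (line 8 BSA, line 11 Triton).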

Experiment [3] deals with Mycobacterium tuberculosis. The experiment in a line: Inhibition of Mycobacterium tuberculosis salicylate synthase expressed in Escherichia coli BL21(DE3) using chorismic acid as substrate in presence of BSA by l-lactic dehydrogenase enzyme coupled assay. The method, boiled down:
as §1

The nature of experiment [4]: Competitive inhibition of Mycobacterium tuberculosis salicylate synthase expressed in Escherichia coli BL21(DE3) using varying levels of chorismic acid as substrate in presence of NADH by l-lactic dehydrogenase enzyme coupled assay. The method, boiled down:
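Ki by competitive-inhibition fit of MbtI activity across varied CHA (10-500 µM range used for kinetics) and inhibitor levels (0, 5, 10, 20, 50, 100 µM). Coupled lactate dehydrogenase assay at 37 °C: 50 mM HEPES pH 8.0, 0.2 mM NADH, 10 mM MgCl2, 3 U LDH, 10-20 µM MbtI; reactions started with CHA; triplicate.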

Experiment [5] deals with Mycobacterium tuberculosis. As to the kind of experiment: Inhibition of Mycobacterium tuberculosis salicylate synthase expressed in Escherichia coli BL21(DE3) using chorismic acid as substrate in presence of Triton-X-100 by l-lactic dehydrogenase enzyme coupled assay. Summed up: as §1
The subject of experiment [6] is Mycobacterium tuberculosis. The experiment in a line: Inhibition of Mycobacterium tuberculosis salicylate synthase expressed in Escherichia coli BL21(DE3) using chorismic acid as substrate in presence of DTT by l-lactic dehydrogenase enzyme coupled assay. Summed up: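 IC50 with 100 µM DTT present, to probe cysteine reactivity; LDH-coupled assay at 37 °C with 50 µM chorismic acid, 50 mM HEPES pH 8.0, 0.2 mM NADH, 10 mM MgCl2, 10-20 µM MbtI; fitted to single-site IC50 equation.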

For experiment [7], the system named is Mycobacterium tuberculosis. As to the kind of experiment: Antimycobacterial activity against Mycobacterium tuberculosis H37Rv. Type of experiment: functional. The method, boiled down: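 MIC99 vs M. tuberculosis H37Rv on solid medium. Single colony grown in 7H9 + 10% OADC at 37 °C to exponential phase (~10^8 CFU/mL), diluted to ~10^6 CFU/mL, about 1 µL streaked onto plates with two-fold serial compound dilutions; MIC = lowest concentration inhibiting growth; triplicate.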

Here are results for 24 compounds from ChEMBL document CHEMBL4152320, “Discovery and development of novel salicylate synthase (MbtI) furanic inhibitors as antitubercular agents” (Eur J Med Chem, 2018).

What is called IC50 is the concentration at which inhibition is half-maximal. As a reminder, the Ki is a dissociation constant, usually derived from enzyme kinetics or from competition with a known ligand. Broadly, the MIC99 is an inhibitory concentration at the 99% level, which refers to growth in some studies and to a panel of isolates in others. A low value points to higher susceptibility.

Values after ≈ are worked out from the molar mass of the structure shown. Active and inactive are the calls of the source. The calls are words filed in the database; no cut-off is given here.

As for `O=C(O)c1ccc([N+](=O)[O-])cc1Cl`, the Activity in experiment [1] is 89.3%. On the same count and under the same terms, the figure for `O=C(O)c1ccc(-c2ccc(O)cc2)o1` is 96.3%; for `O=C(O)c1ccc(-c2ccc(C(=O)O)o2)cc1` it is 92.4%; for `O=C(O)c1ccc(-c2ccc(C(F)(F)F)cc2)o1` it is 66.3%. The same measure, in the same setting: the figure for `O=C(O)c1ccc(-c2ccccc2Cl)o1` is 92.4%. `C/C=C(\Oc1cccc(C(=O)O)c1O)C(=O)O`: in experiment [2], the IC50 is 11.6 µM. On to `N#Cc1ccc(-c2ccc(C(=O)O)o2)cc1`, for which the Activity in experiment [1] stood at 126%.

Consider `O=C(O)c1ccc(-c2cccc([N+](=O)[O-])c2)o1`, for which the Activity in experiment [1] amounted to 50.2%. On the same count and under the same terms, then `Cc1cc(C(=O)O)c2ccc(F)cc2n1`, with 101%.

On to `O=C(O)c1ccc(-c2ccccc2[N+](=O)[O-])o1`, for which, in experiment [1], the Activity was 55.1%.

Turning to `NS(=O)(=O)c1ccc(-c2ccc(C(=O)O)o2)cc1`, the Activity in experiment [1] is 84.6%. Regarding `O=C(O)c1ccc(-c2ccc3c(c2)COC3=O)o1`, the Activity in experiment [1] was 58%. Still for that read-out and setting: then `COC(=O)c1ccc(-c2ccc([N+](=O)[O-])cc2)o1`, with 71.1%. With `COc1ccc([N+](=O)[O-])cc1S(=O)(=O)Nc1cccc(C(=O)O)c1`, in experiment [2], the IC50 was determined as 77.6 µM. In addition, in experiment [1], the Activity amounted to 38.4%. With `O=C(O)c1cccc(-c2ccc([N+](=O)[O-])cc2)c1`, the Activity in experiment [1] came to 36.8%. On to `O=C(O)c1ccc(-c2ccc([N+](=O)[O-])cc2)o1`, for which the inhibition entry in experiment [3], in experiment [5] and in experiment [6] was “Active” throughout. The inhibitory constant (Ki) in experiment [4] worked out at 5.3 µM. Moreover, in experiment [1], the Activity is 18.2%. Moreover, the MIC99 in experiment [7] came to 156 µM (≈ 36.4 µg/mL). Regarding `CS(=O)(=O)c1ccc(-c2ccc(C(=O)O)o2)cc1`, in experiment [1], the Activity was 98.5%. As for `O=C(O)c1ccc(-c2ccccc2)o1`, in experiment [1], the Activity turned out to be 102%. Still for that read-out and setting: the figure for `O=C(O)c1ccc(-c2ccc3nonc3c2)o1` is 46.8%.

With `COc1ccc(C(=O)O)cc1OCc1ccncc1`, the Activity in experiment [1] is 104%. Take `O=C(O)c1ccc(-c2ccncc2)o1`: the Activity in experiment [1] came out at 45%. As for `Cc1nc(C(C)NC(=O)c2ccoc2)sc1C(=O)O` (stereo unspecified), in experiment [1], the Activity was determined as 109%. Still for that read-out and setting: the figure for `O=C(O)c1ccc(-c2ccc(-c3nn[nH]n3)cc2)o1` is 104%.

`O=C(O)c1ccc(-c2ccc([N+](=O)[O-])cc2Cl)o1`: the half-inhibitory concentration (IC50) in experiment [2] is 21.1 µM. The Activity in experiment [1] was determined as 21.3%.
